Source: ChEMBL document CHEMBL4270541, “Synthesis and antimicrobial evaluation of amino sugar-based naphthoquinones and isoquinoline-5,8-diones and their halogenated compounds” (Eur J Med Chem, 2018)
Converted amounts (≈) assume the structure as drawn. The source made the active and inactive calls. No cut-off for these calls is given here.

Tests used:
[1] = test system: Staphylococcus aureus; test: Bactericidal activity against Staphylococcus aureus INCQS 00015 ATCC 25923 at 256 ug/ml incubated for 24 hrs followed by transfer of microbial suspension to agar plates and measured after 24 hrs post transfer by resazurin dye-based colorimetric analysis; format: functional, organism-based
Summary of the method: (§1)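 For MBC, 10 µL from each clear MIC well was plated on agar and incubated 24 h at 37°C. MBC is the minimum concentration inhibiting 99.9% of growth. […] Triplicate.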

[2] = test system: Staphylococcus epidermidis; test: Ratio of MBC99.9 to MIC for Staphylococcus epidermidis INCQS 00016 ATCC 12228; format: functional, ATCC 12228 INCQS 00016
Summary of the method: (§2)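 MBC/MIC ratio from the 24 h, 37°C microdilution MIC and the agar-plating MBC (99.9% growth inhibition). A ratio ≤2 was classed as bactericidal and ≥4 as bacteriostatic.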

[3] = test system: Pseudomonas aeruginosa; test: Bactericidal activity against Pseudomonas aeruginosa INCQS 00099 ATCC 27853 at 256 ug/ml incubated for 24 hrs followed by transfer of microbial suspension to agar plates and measured after 24 hrs post transfer by resazurin dye-based colorimetric analysis; format: functional, organism-based; summary of the method: as §1
[4] = test system: Staphylococcus aureus; test: Antimicrobial activity against methicillin-resistant Staphylococcus aureus BMB9393 assessed as zone of inhibition at 5 mg/ml after 18 to 24 hrs by disc diffusion method; format: functional; details: read-out: IZ
[5] = test system: Staphylococcus simulans; test: Antimicrobial activity against Staphylococcus simulans INCQS 00254 ATCC 27851 at 256 ug/ml after 24 hrs by microdilution assay; format: functional, organism-based
[6] = test system: Staphylococcus aureus; test: Antimicrobial activity against methicillin-resistant Staphylococcus aureus BMB9393 at 256 ug/ml after 24 hrs by microdilution assay; format: functional, organism-based
[7] = test system: Staphylococcus epidermidis; test: Antimicrobial activity against Staphylococcus epidermidis INCQS 00016 ATCC 12228 after 24 hrs by microdilution assay; format: functional; details: ATCC 12228 INCQS 00016, 24 h
[8] = test system: Pseudomonas aeruginosa; test: Antimicrobial activity against Pseudomonas aeruginosa INCQS 00099 ATCC 27853 assessed as zone of inhibition at 5 mg/ml after 18 to 24 hrs by disc diffusion method; format: functional; details: read-out: IZ
[9] = test system: Klebsiella pneumoniae; test: Antimicrobial activity against Klebsiella pneumoniae INCQS 00083 ATCC 4352 assessed as zone of inhibition at 5 mg/ml after 18 to 24 hrs by disc diffusion method; format: functional; details: read-out: IZ
[10] = test system: Escherichia coli; test: Bactericidal activity against Escherichia coli INCQS 00033 ATCC 25922 at 256 ug/ml incubated for 24 hrs followed by transfer of microbial suspension to agar plates and measured after 24 hrs post transfer by resazurin dye-based colorimetric analysis; format: functional, organism-based; details: ATCC 25922 INCQS 00033; summary of the method: as §1
[11] = test system: Staphylococcus aureus; test: Antimicrobial activity against Staphylococcus aureus INCQS 00015 ATCC 25923 assessed as zone of inhibition at 5 mg/ml after 18 to 24 hrs by disc diffusion method; format: functional; details: read-out: IZ
[12] = test system: Staphylococcus simulans; test: Antimicrobial activity against Staphylococcus simulans INCQS 00254 ATCC 27851 assessed as zone of inhibition at 5 mg/ml after 18 to 24 hrs by disc diffusion method; format: functional; details: read-out: IZ
[13] = test system: Enterococcus faecalis; test: Antimicrobial activity against Enterococcus faecalis INCQS 00234 ATCC 29212 assessed as zone of inhibition at 5 mg/ml after 18 to 24 hrs by disc diffusion method; format: functional; details: ATCC 29212 INCQS 00234, read-out: IZ
[14] = test system: Staphylococcus simulans; test: Bactericidal activity against Staphylococcus simulans INCQS 00254 ATCC 27851 at 256 ug/ml incubated for 24 hrs followed by transfer of microbial suspension to agar plates and measured after 24 hrs post transfer by resazurin dye-based colorimetric analysis; format: functional, organism-based; summary of the method: as §1
[15] = test system: Staphylococcus aureus; test: Bactericidal activity against methicillin-resistant Staphylococcus aureus BMB9393 at 256 ug/ml incubated for 24 hrs followed by transfer of microbial suspension to agar plates and measured after 24 hrs post transfer by resazurin dye-based colorimetric analysis; format: functional, organism-based
Summary of the method: (§3)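 From MIC wells with no visible growth, 10 µL is transferred to agar plates and incubated 24 h at 37°C. MBC is the minimum concentration inhibiting 99.9% of growth. […] Triplicate.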

[16] = Hemolytic activity against human erythrocytes assessed as hemolysis at 200 ug/ml after 3 hrs by spectrophotometric analysis relative to control; format: ADME, cell-based, Erythrocyte; details: read-out: Activity
Summary of the method: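 Erythrocytes collected in citrate tubes, washed three times with PBS pH 7.4 by centrifugation and resuspended in PBS. Incubated with compounds at 200 µg/mL for 3 h at 37°C. Released hemoglobin was read in the supernatant at 545 nm against 1% Triton X-100 (complete lysis) and 1% DMSO (negative control). Below 10% hemolysis was taken as hemocompatible. Three independent experiments.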

[17] = test system: Staphylococcus epidermidis; test: Antimicrobial activity against Staphylococcus epidermidis INCQS 00016 ATCC 12228 assessed as zone of inhibition at 5 mg/ml after 18 to 24 hrs by disc diffusion method; format: functional; details: ATCC 12228 INCQS 00016, read-out: IZ
[18] = test system: Proteus mirabilis; test: Antimicrobial activity against Proteus mirabilis INCQS 00095 ATCC 15290 assessed as zone of inhibition at 5 mg/ml after 18 to 24 hrs by disc diffusion method; format: functional; details: read-out: IZ
[19] = test system: Escherichia coli; test: Antimicrobial activity against Escherichia coli INCQS 00033 ATCC 25922 assessed as zone of inhibition at 5 mg/ml after 18 to 24 hrs by disc diffusion method; format: functional; details: ATCC 25922 INCQS 00033, read-out: IZ
[20] = test system: Staphylococcus aureus; test: Antimicrobial activity against Staphylococcus aureus INCQS 00015 ATCC 25923 at 256 ug/ml after 24 hrs by microdilution assay; format: functional, organism-based
[21] = test system: Staphylococcus epidermidis; test: Bactericidal activity against Staphylococcus epidermidis INCQS 00016 ATCC 12228 incubated for 24 hrs followed by transfer of microbial suspension to agar plates and measured after 24 hrs post transfer by resazurin dye-based colorimetric analysis; format: functional; details: ATCC 12228 INCQS 00016, 24 h, read-out: MBC99.9; summary of the method: as §1
[22] = test system: Pseudomonas aeruginosa; test: Antimicrobial activity against Pseudomonas aeruginosa INCQS 00099 ATCC 27853 at 256 ug/ml after 24 hrs by microdilution assay; format: functional, organism-based
[23] = test system: Escherichia coli; test: Antimicrobial activity against Escherichia coli INCQS 00033 ATCC 25922 at 256 ug/ml after 24 hrs by microdilution assay; format: functional, organism-based; details: ATCC 25922 INCQS 00033
[24] = test system: Staphylococcus simulans; test: Bactericidal activity against Staphylococcus simulans INCQS 00254 ATCC 27851 incubated for 24 hrs followed by transfer of microbial suspension to agar plates and measured after 24 hrs post transfer by resazurin dye-based colorimetric analysis; format: functional; details: INCQS 00254 ATCC 27851, 24 h, read-out: MBC99.9; summary of the method: as §1
[25] = test system: Staphylococcus simulans; test: Antimicrobial activity against Staphylococcus simulans INCQS 00254 ATCC 27851 after 24 hrs by microdilution assay; format: functional; details: INCQS 00254 ATCC 27851, 24 h
[26] = test system: Staphylococcus aureus; test: Antimicrobial activity against Staphylococcus aureus INCQS 00015 ATCC 25923 after 24 hrs by microdilution assay; format: functional; details: INCQS 00015 ATCC 25923, 24 h
[27] = test system: Staphylococcus aureus; test: Bactericidal activity against Staphylococcus aureus INCQS 00015 ATCC 25923 incubated for 24 hrs followed by transfer of microbial suspension to agar plates and measured after 24 hrs post transfer by resazurin dye-based colorimetric analysis; format: functional; details: INCQS 00015 ATCC 25923, 24 h, read-out: MBC99.9; summary of the method: as §3
[28] = test system: Staphylococcus aureus; test: Ratio of MBC99.9 to MIC for Staphylococcus aureus INCQS 00015 ATCC 25923; format: functional; summary of the method: as §2
[29] = test system: Staphylococcus simulans; test: Ratio of MBC99.9 to MIC for Staphylococcus simulans INCQS 00254 ATCC 27851; format: functional; summary of the method: as §2

Row | Structure (SMILES) | Activity [1] | Ratio [2] | Activity [3] | zone of inhibition at 5000 µg/mL [4] [mm] | Activity [6] | MIC [7] [µg/mL] | zone of inhibition at 5000 µg/mL [8] [mm] | zone of inhibition at 5000 µg/mL [9] [mm] | Activity [10] | zone of inhibition at 5000 µg/mL [11] [mm] | zone of inhibition at 5000 µg/mL [12] [mm] | zone of inhibition at 5000 µg/mL [13] [mm] | Activity [15] | hemolysis at 3 h, 200 ug/ml [16] [%] | zone of inhibition at 5000 µg/mL [17] [mm] | zone of inhibition at 5000 µg/mL [18] [mm] | zone of inhibition at 5000 µg/mL [19] [mm] | MBC [21] [µg/mL] | Activity [22] | Activity [23] | further results
1 | COC(=O)c1c(C)nc(C)c2c1C(=O)C(Br)=C(NC[C@H]1O[C@@H]3OC(C)(C)O[C@@H]3[C@H]1O)C2=O | inactive | 1 | inactive | 0 | inactive | 64 (≈ 125 µM) | 0 | 0 | inactive | 0 | 0 | 0 | inactive | < 10 | 7 | 0 | 0 | 64 (≈ 125 µM) | inactive | inactive | Activity [5]: inactive; Activity [14]: inactive; Activity [20]: inactive
2 | COC(=O)c1c(C)nc(C)c2c1C(=O)C(Cl)=C(N)C2=O |  | 1 | inactive | 12 | inactive | 32 (≈ 109 µM) | 0 | 0 | inactive | 15 | 16 | 0 | inactive | 10.1 to 14.4 | 18 | 0 | 0 | 32 (≈ 109 µM) | inactive | inactive | MBC [24]: 32 µg/mL (≈ 109 µM); MIC [25]: 32 µg/mL (≈ 109 µM); MIC [26]: 64 µg/mL (≈ 217 µM); MBC [27]: 64 µg/mL (≈ 217 µM); Ratio [28]: 1; Ratio [29]: 1
3 | COC(=O)c1c(C)nc(C)c2c1C(=O)C=C(NC[C@H]1O[C@@H]3OC(C)(C)O[C@@H]3[C@H]3OC(C)(C)O[C@H]31)C2=O | inactive | 1 | inactive | 0 | inactive | 256 (≈ 509 µM) | 0 | 0 | inactive | 0 | 0 | 0 | inactive | < 10 | 9 | 0 | 0 | 256 (≈ 509 µM) | inactive | inactive | Activity [5]: inactive; Activity [14]: inactive; Activity [20]: inactive
4 | COC(=O)c1c(C)nc(C)c2c1C(=O)C=C(NC[C@H]1O[C@@H]3OC(C)(C)O[C@@H]3[C@H]1O)C2=O | inactive | 1 | inactive | 0 | inactive | 256 (≈ 592 µM) | 0 | 0 | inactive | 0 | 0 | 0 | inactive | < 10 | 10 | 0 | 0 | 256 (≈ 592 µM) | inactive | inactive | Activity [5]: inactive; Activity [14]: inactive; Activity [20]: inactive
5 | COC(=O)c1c(C)nc(C)c2c1C(=O)C(Cl)=C(NC[C@H]1O[C@@H]3OC(C)(C)O[C@@H]3[C@H]1O)C2=O | inactive | 1 | inactive | 0 | inactive | 32 (≈ 68.5 µM) | 0 | 0 | inactive | 0 | 0 | 0 | inactive | 10.1 to 14.4 | 8 | 0 | 0 | 32 (≈ 68.5 µM) | inactive | inactive | Activity [5]: inactive; Activity [14]: inactive; Activity [20]: inactive
6 | CN[C@H](CC(C)C)C(=O)N[C@H]1C(=O)N[C@@H](CC(N)=O)C(=O)N[C@H]2C(=O)N[C@H]3C(=O)N[C@H](C(=O)N[C@H](C(=O)O)c4cc(O)cc(O)c4-c4cc3ccc4O)[C@H](O)c3ccc(c(Cl)c3)Oc3cc2cc(c3O[C@@H]2O[C@H](CO)[C@@H](O)[C@H](O)[C@H]2O[C@H]2C[C@](C)(N)[C@H](O)[C@H](C)O2)Oc2ccc(cc2Cl)[C@H]1O [VANCOMYCIN] |  |  |  | 14 |  |  |  |  |  | 16 | 16 | 16 |  |  | 15 |  |  |  |  |  | MIC [25]: 2 µg/mL (≈ 1.38 µM)
